Where a name gives a salt, the structure may show the parent alone.
Tested on: CHO
Experiment: Downmodulation of human CD4 expressed in CHO cells transfected with CD4-YFP construct assessed as decrease in fluorescence intensity after 24 hrs by flow cytometry analysis
Format: functional, cell-based
Conditions: Cricetulus griseus
Method in brief: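 CHO cells stably expressing human CD4 fused at its C-terminus to YFP, exposed to a range of concentrations for 24 h at 37 °C. Cells were washed, fixed in 1% formaldehyde and analysed at once by flow cytometry with 488 nm excitation, reading YFP in FL-1. YFP median fluorescence intensity was expressed as % of untreated control after subtracting the background of nontransfected cells. IC50 is the 50% CD4 down-modulation point, reported as mean ± SD of three independent experiments (two for some).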

`C=C1CNCCCN(CC2CCCCC2)CCCN(S(=O)(=O)c2ccc(C)cc2)C1` gave an IC50 (read-out: IC50) of 19000 nM and an IC50 (read-out: pIC50 (converted)) of 18600 nM.
`C=C1CN(S(=O)(=O)c2ccc(C)cc2)CCCN(CC2CCCCC2)CCCN(S(=O)(=O)c2ccc(C)cc2)C1` was tested, and the IC50 (read-out: IC50) was 190 nM and the IC50 (read-out: pIC50 (converted)) was 186 nM.
In the case of `C=C1CN(S(=O)(=O)c2ccc(C)cc2)CCCN(CC2CCCCC2)CCCN(S(=O)(=O)c2cccc3c(N(C)C)cccc23)C1`, the IC50 (read-out: IC50) is reported as 1060 nM and the IC50 (read-out: pIC50 (converted)) is reported as 1070 nM.
`C=C1CN(S(=O)(=O)c2ccc(C)cc2)CCCN(CC2CCCCC2)CCCN(S(=O)(=O)c2ccc(C(C)(C)C)cc2)C1` showed an IC50 (read-out: IC50) of 780 nM and an IC50 (read-out: pIC50 (converted)) of 776 nM.
In the case of `C=C1CN(S(=O)(=O)c2ccc(C)cc2)CCCN(CC2CCCCC2)CCCN(S(=O)(=O)c2ccc(Cl)cc2)C1`, the IC50 (read-out: IC50) is reported as 360 nM and the IC50 (read-out: pIC50 (converted)) is reported as 363 nM.
In the case of `C=C1CN(S(=O)(=O)c2ccc(C)cc2)CCCN(CC2CCCCC2)CCCN(S(=O)(=O)c2cccc3cnccc23)C1`, the IC50 (read-out: IC50) is reported as > 25000 nM and the IC50 (read-out: pIC50 (converted)) is reported as 22900 nM.
Work on `C=C1CN(S(=O)(=O)c2ccc(C)cc2)CCCN(CC2CCCCC2)CCCN(S(=O)(=O)c2ccc(OC)cc2)C1` yielded an IC50 (read-out: IC50) of 46 nM and an IC50 (read-out: pIC50 (converted)) of 45.7 nM.
`C=C1CN(S(=O)(=O)c2ccc(C)cc2)CCCN(CC2CCCCC2)CCCN(S(=O)(=O)c2cccc3ccccc23)C1` gave an IC50 (read-out: IC50) of 940 nM and an IC50 (read-out: pIC50 (converted)) of 933 nM.
`C=C1CN(S(=O)(=O)c2ccc(C)cc2)CCCN(CC2CCCCC2)CCCN(S(=O)(=O)c2ccc3ccccc3c2)C1` gave an IC50 (read-out: IC50) of 180 nM and an IC50 (read-out: pIC50 (converted)) of 178 nM.
Work on `C=C1CN(S(=O)(=O)c2ccc(C)cc2)CCCN(CC2CCCCC2)CCCN(S(=O)(=O)c2ccc([N+](=O)[O-])cc2)C1` yielded an IC50 (read-out: IC50) of 760 nM and an IC50 (read-out: pIC50 (converted)) of 759 nM.
`C=C1CN(S(=O)(=O)c2ccccc2)CCCN(CC2CCCCC2)CCCN(S(=O)(=O)c2ccc(C)cc2)C1` gave an IC50 (read-out: IC50) of 430 nM and an IC50 (read-out: pIC50 (converted)) of 437 nM.
`C=C1CN(S(=O)(=O)c2ccc(C)cc2)CCCN(Cc2ccccc2)CCCN(S(=O)(=O)c2ccc(OC)cc2)C1` was tested, and the IC50 (read-out: IC50) was 300 nM and the IC50 (read-out: pIC50 (converted)) was 295 nM.
`C=C1CN(S(=O)(=O)c2ccc(OC)cc2)CCCN(CC2CCCCC2)CCCN(S(=O)(=O)c2cccc3c(N(C)C)cccc23)C1` showed an IC50 (read-out: IC50) of 730 nM and an IC50 (read-out: pIC50 (converted)) of 724 nM.
For `C=C1CN(S(=O)(=O)c2ccc(C)cc2)CCCN(CC2CCCCC2)CCCN(S(=O)(=O)c2ccccc2[N+](=O)[O-])C1`, the IC50 (read-out: IC50) was 220 nM and the IC50 (read-out: pIC50 (converted)) was 224 nM.
For `C=C1CN(S(=O)(=O)c2ccc(OC)cc2)CCCN(CC2CCCCC2)CCCN(S(=O)(=O)c2ccc(OC)cc2)C1`, the IC50 (read-out: IC50) was 130 nM and the IC50 (read-out: pIC50 (converted)) was 135 nM.
With `C=C1CN(S(=O)(=O)c2ccc(C)cc2)CCCN(Cc2ccccc2)CCCN(S(=O)(=O)c2cccc3c(N(C)C)cccc23)C1` the IC50 (read-out: IC50) was 5900 nM and the IC50 (read-out: pIC50 (converted)) was 5890 nM.
`C=C1CN(S(=O)(=O)c2ccc(OC)cc2)CCCN(Cc2ccccc2)CCCN(S(=O)(=O)c2ccc(OC)cc2)C1` gave an IC50 (read-out: IC50) of 230 nM and an IC50 (read-out: pIC50 (converted)) of 229 nM.
For `C=C1CN(S(=O)(=O)c2ccc(C)cc2)CCCN(Cc2ccccc2)CCCN(S(=O)(=O)c2ccc(C)cc2)C1` [CYCLOTRIAZADISULFONAMIDE HYDROCHLORIDE], the IC50 (read-out: IC50) was 560 nM and the IC50 (read-out: pIC50 (converted)) was 562 nM.

From ChEMBL document CHEMBL1817570, “Unsymmetrical cyclotriazadisulfonamide (CADA) compounds as human CD4 receptor down-modulating agents” (J Med Chem, 2011)
